# Wee1 stabilizer: blocks degradation of human Wee1 kinase | P30291 | HeLa Luc-Wee1K328M stability, luciferase luminescence; 100% = proteasome inhibitor MG132 effect | reporter increase, % at 5 µM | 220,000 compounds, 1.2% hits | AID 1321;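 active means activation above the mean of all tested compounds plus 3 SD, set per screening run, cut at about 8.8% in these data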;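 further: cells exposed to compound for 20 h before luminescence read; 0% = DMSO alone and 100% = MG132 at 30 µM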
# CHOP inh: inhibitors of CHOP induction in ER stress response; CHO-K1 CHOP-promoter luciferase, tunicamycin-induced, 15-18 h; inhibition, % at 10 µM; 220,000 compounds, 3.8% hits; AID 2732;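 active means compounds that reduced the stress-induced luciferase reporter signal by more than about 70% of percent inhibition, limit read from the data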;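 further: 0% = tunicamycin plus vehicle and 100% = wells without tunicamycin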
# PKD1 inh: PKD1 (human) kinase inhibition; Q15139; PKD1 kinase fluorescence polarization assay; inhibition, % (no concentration beside the values); 200,000 compounds, 0.056% hits
# L major viab: reduces viability of Leishmania major promastigotes. resazurin fluorescence viability. inhibition, % at 10 µM. 200,000 compounds, 9% hits;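 further: promastigotes grown with compound for 44 hours at 28 °C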
# Rad51 HR inh: blocks human Rad51 in homologous recombination | 200,000 compounds, 0.085% hits | inhibition, % at 10 µM | hRad51 DNA strand exchange, fluorescence dequenching | Q06609;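 active means inhibition above 40% at the single screening dose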;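 further: 0% = DMSO control wells and 100% = blanks with heterologous ssDNA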
#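 Read-out basis: percent inhibition relative to plate controls and blanks / Assay system: human Rad51 nucleoprotein filaments preassembled on unlabelled ssDNA / Timing: filaments 15 min 37 °C, then compound 30 min / Control set: per-plate controls and blanks / Technique: fluorescence dequenching at 485/520 nm / Compound: 10 µM final, single point / Also added: Fluorescein- and BHQ1-tagged 47-mer duplex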
# Arbovirus inh: blocks arbovirus infection; 200,000 compounds, 0.37% hits; AID 1251; inhibition, % at 10 µM; arbovirus infection cell-based antiviral screen; in the data active means inhibition above about 30%
# Starred values were filed as active, the others as inactive; . = not tested or not shown. Most compounds without a hit are left out; they make up all but 12% or so of the library. Unless noted, no stated cut-off is given here; in the data, active means inhibition above about 50%; inactive means the rest.
SMILES,Wee1 stabilizer,CHOP inh,PKD1 inh,L major viab,Rad51 HR inh,Arbovirus inh
CC1(c2ccc([N+](=O)[O-])cc2)CC(C)(C)N(C(=O)c2ccccc2)c2ccccc21 (configuration not stated),3.0,80.7*,-1.9,10.7,-43.6,33.6*
Cc1sc2ncnc(NCC(c3ccco3)N(C)C)c2c1C (configuration not stated),-1.7,13.9,5.5,15.6,-11.2,2.8
COC(=O)[C@@]1(Cc2ccc(OC)cc2)[C@H]2c3cc(C(=O)N(C)C)n(CCSCCO)c3C[C@H]2CN1C(=O)c1ccccc1,-2.7,22.0,3.5,64.7*,-2.3,-0.1
Cc1ccc(C(=O)OCCc2sc[n+](Cc3ccccc3)c2C)cc1,0.5,4.4,-1.6,3.5,-6.0,-14.1
CCCCC(=O)NCc1ccccc1Cl,-0.9,0.2,-16.6,4.2,-25.4,20.7
O=c1nccc(SCc2ccc(Cl)cc2Cl)[nH]1,0.3,-12.9,.,.,2.0,.
COc1cccc(C(=O)/C=C/c2ccc(OCC#N)c(OC)c2)c1,0.5,-178.0,-12.3,99.7*,.,-19.0
O/N=C/c1cccnc1Sc1ccccc1,-3.2,-11.8,-0.5,0.2,-2.3,4.5
COc1ccc(N=Nc2cc(C)ccc2O)cc1,5.9,10.3,.,.,21.4,.
Cc1nn(C)cc1CN1CCC(CO)(CCOc2ccccc2)CC1,3.2,-7.9,6.0,74.5*,0.3,-14.2
CC(=O)Nc1ccccc1O,1.7,-8.6,-8.2,13.9,1.6,-9.4
O=C(CSc1cccc2cccc(Cl)c12)OCC(=O)N1CCN(C(=O)c2ccco2)CC1,0.0,1.9,-5.3,52.7*,.,9.9
O=[N+]([O-])c1nn(-c2ccc3c(c2)OCCO3)n(O)c1=NC1CCCCCC1,1.8,77.3*,-4.2,86.8*,-1.1,-29.4
CN(C)C(=O)c1cn(-c2ccccc2)nc1-c1cc2ccccc2oc1=O,0.1,6.7,5.6,-2.4,24.2,4.5
COc1nc(N/N=C/c2ccc(-c3ccccc3[N+](=O)[O-])o2)nc(N2CCOCC2)n1,-1.7,30.0,1.8,85.9*,-1.1,-14.2
Cc1nc(NCCN2CCOCC2)c2oc3ccccc3c2n1,2.8,5.3,0.9,35.9,-1.2,2.3
CCC(CC)c1nnc(NC(=O)c2ccc3ccccc3n2)s1,2.3,-44.3,-4.9,77.9*,1.2,-36.6
CS(=O)(=O)N1CCN(C(=O)c2ccc(Cl)s2)CC1,0.9,8.5,-1.7,-2.7,43.1*,-0.3
OC1(c2cccc(C(F)(F)F)c2)CCN(c2ncnc3c2[nH]c2ccccc23)CC1,-2.0,71.1*,-0.3,98.3*,.,-44.7
c1ccc(C(c2nnnn2Cc2ccco2)N2CCN(C3CCCC3)CC2)cc1 (configuration not stated),-1.1,0.5,-1.9,24.4,-3.4,2.8
CNCCCC1Sc2ccccc2Oc2ccccc21 (configuration not stated),-2.5,11.6,3.2,100.4*,9.1,-36.2
C=CCn1c(SCc2ccccc2C#N)nnc1-c1cc(Br)ccc1O,10.1*,49.3,-5.0,-4.0,-1.4,14.9
CC(=O)N(C)c1nc(N)n(-c2ccccc2)n1,5.8,-12.5,4.5,-6.2,-0.3,4.2
Nc1cc(-c2cccc(F)c2)nn1S(=O)(=O)c1cccc2nsnc12,-2.7,5.3,-4.3,24.2,-6.6,0.8
Cc1ccc(OCCCCn2ccnc2C)c(C)c1,6.3,16.1,-3.7,89.4*,11.1,-7.7
SMILES,Wee1 stabilizer,CHOP inh,PKD1 inh,L major viab,Rad51 HR inh,Arbovirus inh
CCOc1ccc(OCCCCNCCN)cc1,-1.8,15.6,9.9,85.7*,.,-5.1
O=C(NCCCCc1ccccc1)C1CC(c2ccc(C(F)(F)F)cc2)=NO1 (configuration not stated),.,21.7,.,.,-7.0,.
Cc1ccc2nsnc2c1NC(=O)Cc1ccc(Cl)cc1,-1.4,30.8,0.6,3.8,31.0,-14.1
COC(=O)c1ccc(CN2CCC(CO)(Cc3cccc(OC)c3)CC2)cc1,-0.3,24.1,2.1,82.6*,9.3,3.6
CCOC(=O)Cc1csc(NC(=O)CSc2nnnn2-c2ccc(C)cc2C)n1,0.0,23.9,-8.4,-3.2,-4.2,-0.4
Nc1nc(N)nc(COc2ccccc2)n1,9.4*,-8.9,-0.9,0.8,3.7,-2.4
O=C(NNc1cccc(Cl)c1)c1cccnc1Cl,9.4*,8.7,-6.9,88.2*,-0.6,-35.9
O=C(Oc1cc2oc(=O)c3c(c2cc1Cl)CCCC3)c1cccs1,2.5,7.5,-1.5,-6.4,5.3,-1.7

# Screens as filed in PubChem BioAssay.
